Test results: ChEMBL document CHEMBL1136992, “Further studies at neuropeptide s position 5: discovery of novel neuropeptide S receptor antagonists” (J Med Chem, 2009)
Active and inactive are the calls of the source. No cut-off for these calls is given here. Square brackets hold non-standard residues; d marks the D form. Peptide text beside a SMILES is read from it. * marks the point of attachment. d(tBuAla) = CC(C)(C)C[C@@H](N)C(=O)O; d(aThr) = C[C@@H](O)[C@@H](N)C(=O)O; dCha = N[C@H](CC1CCCCC1)C(=O)O; dChg = N[C@@H](C(=O)O)C1CCCCC1; dPen = CC(C)(S)[C@@H](N)C(=O)O; dPhg = N[C@@H](C(=O)O)c1ccccc1; dNva = CCC[C@@H](N)C(=O)O; tBu = CC(C)(C)*

target: T1, Neuropeptide S receptor (Mus musculus, UniProt Q8BZP8); assay: Agonist activity at mouse NPSR expressed in HEK293 cells by calcium mobilization assay; type: functional, cell-based
T1 sequence (Q8BZP8 whole entry): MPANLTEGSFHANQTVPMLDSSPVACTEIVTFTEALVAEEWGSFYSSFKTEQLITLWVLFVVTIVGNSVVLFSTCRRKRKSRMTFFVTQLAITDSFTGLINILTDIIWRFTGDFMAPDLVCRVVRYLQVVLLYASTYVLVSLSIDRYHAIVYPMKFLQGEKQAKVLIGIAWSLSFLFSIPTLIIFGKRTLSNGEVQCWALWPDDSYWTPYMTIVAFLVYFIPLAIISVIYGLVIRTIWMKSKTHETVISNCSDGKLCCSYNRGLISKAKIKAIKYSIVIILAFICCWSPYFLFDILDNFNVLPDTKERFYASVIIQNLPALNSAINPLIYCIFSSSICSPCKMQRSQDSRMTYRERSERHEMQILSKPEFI
In short: (§1)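 HEK293 cells stably expressing mouse NPSR; intracellular calcium mobilization measured after peptide addition, concentration-response curves giving pEC50 and Emax as % over basal. Mean of at least four separate experiments performed in duplicate.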

EC50 [nM]	Molecule
1660	CSCC[C@H](NC(=O)CNC(=O)[C@@H](NC(=O)CNC(=O)[C@@H](NC(=O)[C@@H](CC(C)(C)C)NC(=O)[C@H](CC(N)=O)NC(=O)[C@H](CCCN=C(N)N)NC(=O)[C@H](Cc1ccccc1)NC(=O)[C@@H](N)CO)C(C)C)[C@@H](C)O)C(=O)N[C@@H](CCCCN)C(=O)N[C@@H](CCCCN)C(=O)N[C@H](C(=O)N[C@@H](CO)C(=O)N[C@@H](Cc1ccccc1)C(=O)N[C@@H](CCC(N)=O)C(=O)N[C@@H](CCCN=C(N)N)C(=O)N[C@@H](C)C(=O)N[C@@H](CCCCN)C(=O)O)[C@@H](C)O (H-SFRN[d(tBuAla)]VGTGMKKTSFQRAK-OH)
2690	CCC[C@@H](NC(=O)[C@H](CC(N)=O)NC(=O)[C@H](CCCN=C(N)N)NC(=O)[C@H](Cc1ccccc1)NC(=O)[C@@H](N)CO)C(=O)N[C@H](C(=O)NCC(=O)N[C@H](C(=O)NCC(=O)N[C@@H](CCSC)C(=O)N[C@@H](CCCCN)C(=O)N[C@@H](CCCCN)C(=O)N[C@H](C(=O)N[C@@H](CO)C(=O)N[C@@H](Cc1ccccc1)C(=O)N[C@@H](CCC(N)=O)C(=O)N[C@@H](CCCN=C(N)N)C(=O)N[C@@H](C)C(=O)N[C@@H](CCCCN)C(=O)O)[C@@H](C)O)[C@@H](C)O)C(C)C (H-SFRN[dNva]VGTGMKKTSFQRAK-OH)
4.79	H-SFRNGVGTGMKKTSFQRAKS-OH [NEUROPEPTIDE S]
794	CSCC[C@H](NC(=O)CNC(=O)[C@@H](NC(=O)CNC(=O)[C@@H](NC(=O)[C@H](NC(=O)[C@H](CC(N)=O)NC(=O)[C@H](CCCNC(=N)N)NC(=O)[C@H](Cc1ccccc1)NC(=O)[C@@H](N)CO)[C@H](C)O)C(C)C)[C@@H](C)O)C(=O)N[C@@H](CCCCN)C(=O)N[C@@H](CCCCN)C(=O)N[C@H](C(=O)N[C@@H](CO)C(=O)N[C@@H](Cc1ccccc1)C(=O)N[C@@H](CCC(N)=O)C(=O)N[C@@H](CCCNC(=N)N)C(=O)N[C@@H](C)C(=O)N[C@@H](CCCCN)C(=O)O)[C@@H](C)O (H-SFRN[dT]VGTGMKKTSFQRAK-OH)
661	CSCC[C@H](NC(=O)CNC(=O)[C@@H](NC(=O)CNC(=O)[C@@H](NC(=O)[C@H](NC(=O)[C@H](CC(N)=O)NC(=O)[C@H](CCCN=C(N)N)NC(=O)[C@H](Cc1ccccc1)NC(=O)[C@@H](N)CO)c1ccccc1)C(C)C)[C@@H](C)O)C(=O)N[C@@H](CCCCN)C(=O)N[C@@H](CCCCN)C(=O)N[C@H](C(=O)N[C@@H](CO)C(=O)N[C@@H](Cc1ccccc1)C(=O)N[C@@H](CCC(N)=O)C(=O)N[C@@H](CCCN=C(N)N)C(=O)N[C@@H](C)C(=O)N[C@@H](CCCCN)C(=O)O)[C@@H](C)O (H-SFRN[dPhg]VGTGMKKTSFQRAK-OH)

target: T2, Neuropeptide S receptor (Mus musculus) (UniProt Q8BZP8); assay: Agonist activity at mouse NPSR expressed in HEK293 cells up to 10 uM by calcium mobilization assay; type: functional, cell-based; in short: as §1
T2 sequence (whole entry): T1 sequence (Q8BZP8 whole entry)

Emax	Molecule
inactive	CSCC[C@H](NC(=O)CNC(=O)[C@@H](NC(=O)CNC(=O)[C@@H](NC(=O)[C@H](NC(=O)[C@H](CC(N)=O)NC(=O)[C@H](CCCNC(=N)N)NC(=O)[C@H](Cc1ccccc1)NC(=O)[C@@H](N)CO)[C@@H](C)O)C(C)C)[C@@H](C)O)C(=O)N[C@@H](CCCCN)C(=O)N[C@@H](CCCCN)C(=O)N[C@H](C(=O)N[C@@H](CO)C(=O)N[C@@H](Cc1ccccc1)C(=O)N[C@@H](CCC(N)=O)C(=O)N[C@@H](CCCNC(=N)N)C(=O)N[C@@H](C)C(=O)N[C@@H](CCCCN)C(=O)O)[C@@H](C)O (H-SFRN[d(aThr)]VGTGMKKTSFQRAK-OH)
inactive	CC[C@@H](C)[C@@H](NC(=O)[C@H](CC(N)=O)NC(=O)[C@H](CCCNC(=N)N)NC(=O)[C@H](Cc1ccccc1)NC(=O)[C@@H](N)CO)C(=O)N[C@H](C(=O)NCC(=O)N[C@H](C(=O)NCC(=O)N[C@@H](CCSC)C(=O)N[C@@H](CCCCN)C(=O)N[C@@H](CCCCN)C(=O)N[C@H](C(=O)N[C@@H](CO)C(=O)N[C@@H](Cc1ccccc1)C(=O)N[C@@H](CCC(N)=O)C(=O)N[C@@H](CCCNC(=N)N)C(=O)N[C@@H](C)C(=O)N[C@@H](CCCCN)C(=O)O)[C@@H](C)O)[C@@H](C)O)C(C)C (H-SFRN[dI]VGTGMKKTSFQRAK-OH)
inactive	CSCC[C@H](NC(=O)CNC(=O)[C@@H](NC(=O)CNC(=O)[C@@H](NC(=O)[C@H](NC(=O)[C@H](CC(N)=O)NC(=O)[C@H](CCCNC(=N)N)NC(=O)[C@H](Cc1ccccc1)NC(=O)[C@@H](N)CO)C(C)(C)S)C(C)C)[C@@H](C)O)C(=O)N[C@@H](CCCCN)C(=O)N[C@@H](CCCCN)C(=O)N[C@H](C(=O)N[C@@H](CO)C(=O)N[C@@H](Cc1ccccc1)C(=O)N[C@@H](CCC(N)=O)C(=O)N[C@@H](CCCNC(=N)N)C(=O)N[C@@H](C)C(=O)N[C@@H](CCCCN)C(=O)O)[C@@H](C)O (H-SFRN[dPen]VGTGMKKTSFQRAK-OH)
inactive	CC[C@H](C)C(NC(=O)[C@H](CC(N)=O)NC(=O)[C@H](CCCNC(=N)N)NC(=O)[C@H](Cc1ccccc1)NC(=O)[C@@H](N)CO)C(=O)N[C@H](C(=O)NCC(=O)N[C@H](C(=O)NCC(=O)N[C@@H](CCSC)C(=O)N[C@@H](CCCCN)C(=O)N[C@@H](CCCCN)C(=O)N[C@H](C(=O)N[C@@H](CO)C(=O)N[C@@H](Cc1ccccc1)C(=O)N[C@@H](CCC(N)=O)C(=O)N[C@@H](CCCNC(=N)N)C(=O)N[C@@H](C)C(=O)N[C@@H](CCCCN)C(=O)O)[C@@H](C)O)[C@@H](C)O)C(C)C (single isomer, unassigned)
inactive	CSCC[C@H](NC(=O)CNC(=O)[C@@H](NC(=O)CNC(=O)[C@@H](NC(=O)[C@H](NC(=O)[C@H](CC(N)=O)NC(=O)[C@H](CCCNC(=N)N)NC(=O)[C@H](Cc1ccccc1)NC(=O)[C@@H](N)CO)C1CCCCC1)C(C)C)[C@@H](C)O)C(=O)N[C@@H](CCCCN)C(=O)N[C@@H](CCCCN)C(=O)N[C@H](C(=O)N[C@@H](CO)C(=O)N[C@@H](Cc1ccccc1)C(=O)N[C@@H](CCC(N)=O)C(=O)N[C@@H](CCCNC(=N)N)C(=O)N[C@@H](C)C(=O)N[C@@H](CCCCN)C(=O)O)[C@@H](C)O (H-SFRN[dChg]VGTGMKKTSFQRAK-OH)
inactive	CSCC[C@H](NC(=O)CNC(=O)[C@@H](NC(=O)CNC(=O)[C@@H](NC(=O)[C@@H](CC1CCCCC1)NC(=O)[C@H](CC(N)=O)NC(=O)[C@H](CCCNC(=N)N)NC(=O)[C@H](Cc1ccccc1)NC(=O)[C@@H](N)CO)C(C)C)[C@@H](C)O)C(=O)N[C@@H](CCCCN)C(=O)N[C@@H](CCCCN)C(=O)N[C@H](C(=O)N[C@@H](CO)C(=O)N[C@@H](Cc1ccccc1)C(=O)N[C@@H](CCC(N)=O)C(=O)N[C@@H](CCCNC(=N)N)C(=O)N[C@@H](C)C(=O)N[C@@H](CCCCN)C(=O)O)[C@@H](C)O (H-SFRN[dCha]VGTGMKKTSFQRAK-OH)

target: T2, Neuropeptide S receptor (Mus musculus); assay: Antagonist activity at mouse NPSR expressed in HEK293 cells assessed as inhibition of NPS-induced response; type: functional, cell-based
In short: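 HEK293 cells stably expressing mouse NPSR, calcium mobilization. Inhibition response curves to test peptides against 30 nM NPS, run at 37 °C with three up-and-down mixing cycles right after antagonist injection to aid diffusion. Mean of at least four separate experiments performed in duplicate.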

pKb	Molecule
6.5	CSCC[C@H](NC(=O)CNC(=O)[C@@H](NC(=O)CNC(=O)[C@@H](NC(=O)[C@@H](CSC(C)(C)C)NC(=O)[C@H](CC(N)=O)NC(=O)[C@H](CCCNC(=N)N)NC(=O)[C@H](Cc1ccccc1)NC(=O)[C@@H](N)CO)C(C)C)[C@@H](C)O)C(=O)N[C@@H](CCCCN)C(=O)N[C@@H](CCCCN)C(=O)N[C@H](C(=O)N[C@@H](CO)C(=O)N[C@@H](Cc1ccccc1)C(=O)N[C@@H](CCC(N)=O)C(=O)N[C@@H](CCCNC(=N)N)C(=O)N[C@@H](C)C(=O)N[C@@H](CCCCN)C(=O)N[C@@H](CO)C(=O)O)[C@@H](C)O (H-SFRN[dC](tBu)VGTGMKKTSFQRAKS-OH)
